The values that follow come from ChEMBL document CHEMBL1136122, “Are 5'-O-carbamate-2',3'-dideoxythiacytidine new anti-HIV and anti-HBV nucleoside drugs or prodrugs?” (Bioorg Med Chem Lett, 2003).

The nature of test [1]: Selectivity (CC50/EC50) for death of uninfected MT4 cell to that of inhibition of cytopathicity of HIV-1 IIIB on MT-4 cell. It is filed as functional.
Test [2] can be described thus: In vitro concentration required to cause death of uninfected PBMCs cell (peripheral blood mononuclear cells). It is filed as functional. To be noted: Homo sapiens, PBMC.
Test [3] in a line: In vitro concentration required to inhibit the HIV-1 LA1 replication on PBMCs cell (peripheral blood mononuclear cells). Conditions: Homo sapiens, PBMC; call rule not given here. It counts as functional, cell-based. The gist of the method: (§1)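 EC50 is reported with standard deviation. In MT-4 cells it is 50% protection from HIV-1 cytopathicity. In PBMCs it is 50% inhibition of HIV-1 replication.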
Test [4] relates to MT4. The test can be described thus: In vitro concentration required to inhibit the cytopathicity of HIV-1 IIIB on MT-4 cell. It is filed as functional, cell-based. To be noted: Homo sapiens. The gist of the method:
as §1

The nature of test [5]: Selectivity (CC50/EC50) for death of uninfected PBMCs to that of inhibition of […] of HIV-1 LA1 on PBMCs (peripheral blood mononuclear cells). It is filed as functional.
For the next test, the system named is HepG2. The test can be described thus: In vitro concentration required to inhibit HBV DNA secretion by HepG2.2.15 transfected by HBV. To be noted: Homo sapiens. It is filed as functional, cell-based. The gist of the method: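 Used HepG2.2.15 cells stably transfected with HBV, following a standard procedure. EC50 is the concentration giving 50% inhibition of HBV DNA secretion, reported with standard deviation.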

Test [6] has as its system MT4. As to the kind of experiment: In vitro concentration required to cause death of uninfected MT-4 cell. It is filed as functional. To be noted: Homo sapiens.
The test system of test [7] is MT4. As to the kind of experiment: In vitro concentration required to inhibit the cytopathicity of HIV-1 IIIB on MT-4 cell; NA=no activity. It counts as functional, cell-based, Homo sapiens. The gist of the method: as §1

For `Nc1ccn(C2CSC(COC(=O)NCCCCCCO)O2)c(=O)n1` (centres undefined), the SI in test [1] is recorded as greater than 3; in test [5] it was greater than 1. Moreover, the results for the 50% cytotoxic concentration (CC50) (in test [2]; in the test with MT4 [6]) were greater than 10 µM and greater than 208 µM, respectively. The 50% effective concentration (EC50) in test [3] was determined as 10 µM; with MT4 [4], 75 µM; in the test with HepG2, 5 µM.

For `NCCCNC(=O)OCC1OC(n2ccc(N)nc2=O)CS1` (centres undefined), the SI in test [1] and in test [5] was greater than 10 in each case. Moreover, the CC50 in test [2] is greater than 10 µM; in the test with MT4 [6], greater than 282 µM. For the same compound, the EC50 in test [3] is 1 µM; in the test on MT4 [4] it was 27 µM; with HepG2 it was 1 µM.

Turning to `CCCCNC(=O)OCC1OC(n2ccc(N)nc2=O)CS1` (centres undefined), the values for the SI in test [1] and in test [5] were greater than 11 and greater than 2, respectively. The results for the CC50 (in test [2]; in the test on MT4 [6]) were greater than 10 µM and greater than 283 µM, respectively. Moreover, the 50% effective concentration (EC50) in test [3] was determined as 5 µM; in the test with MT4 [4] it was 26 µM; in the test with HepG2, 1 µM.

Take `Nc1ccn([C@@H]2CS[C@H](CO)O2)c(=O)n1` [LAMIVUDINE]: the SI in test [1] is reported as greater than 107; in test [5], greater than 1000. Moreover, the figures for the CC50 (in test [2]; in the test on MT4 [6]) were greater than 10 µM and greater than 44 µM, respectively. Moreover, the EC50 in test [3] came out at 0.01 µM; in the test with MT4 [4], 0.4 µM; with HepG2 it was 0.4 µM.

`NCCCCNC(=O)OCC1OC(n2ccc(N)nc2=O)CS1` (centres undefined): the values for the SI in test [1] and in test [5] were greater than 14 and greater than 1, respectively. In addition, the CC50 in test [2] was greater than 10 µM; in the test with MT4 [6], greater than 218 µM. For the same compound, the EC50 stood at 10 µM in test [3], 15 µM in the test with MT4 [4] and 1 µM with HepG2.

`CCOP(=O)(CNC(=O)OCC1OC(n2ccc(N)nc2=O)CS1)OCC` (centres undefined): the SI in test [1] was greater than 2; in test [5], greater than 1. In addition, the CC50 in test [2] was greater than 10 µM; in the test on MT4 [6], greater than 233 µM. Also, the concentration for a half-maximal effect (EC50) in test [3] is 10 µM; in the test with MT4 [4], 126 µM; with HepG2, greater than 5 µM.

In the case of `Nc1ccn(C2CSC(COC(=O)NCCCCO)O2)c(=O)n1` (centres undefined), the CC50 in test [2] was greater than 10 µM; in the test with MT4 [6] it was greater than 217 µM. The concentration for a half-maximal effect (EC50) was greater than 10 µM in test [3], greater than 200 µM in the test with MT4 [4] and 5 µM in the test with HepG2.

Take `Nc1ccn(C2CSC(COC(=O)NCP(=O)(O)O)O2)c(=O)n1` (centres undefined): the half-maximal effective concentration (EC50) result is “Not Active” in the test on MT4 [7], greater than 10 µM in test [3] and 5 µM with HepG2. Further, the cytotoxic concentration (CC50) in test [2] was greater than 10 µM; in the test on MT4 [6] it was greater than 322 µM.

Regarding `NCCCOC(=O)OCC1OC(n2ccc(N)nc2=O)CS1` (centres undefined), the SI in test [1] is greater than 57; in test [5] it was greater than 1000. Besides, the CC50 in test [2] was greater than 10 µM; in the test with MT4 [6], greater than 17 µM. For the same compound, the half-maximal effective concentration (EC50) came out at 0.01 µM in test [3], 0.3 µM in the test with MT4 [4] and 0.5 µM in the test on HepG2.

As to `CCCNC(=O)OCC1OC(n2ccc(N)nc2=O)CS1` (centres undefined), the SI was greater than 9 in test [1] and greater than 1 in test [5]. Besides, the values for the CC50 (in test [2]; in the test on MT4 [6]) were greater than 10 µM and greater than 285 µM, respectively. Moreover, the EC50 in test [3] came out at 10 µM; in the test on MT4 [4] it was 32 µM; in the test with HepG2, 5 µM.

For the compound `Nc1ccn(C2CSC(COC(=O)NCCCO)O2)c(=O)n1` (centres undefined), the 50% cytotoxic concentration (CC50) in test [2] is greater than 10 µM; with MT4 [6] it was greater than 281 µM. The figures for the concentration for a half-maximal effect (EC50) (in test [3]; in the test on MT4 [4]; in the test on HepG2) were greater than 10 µM, greater than 254 µM and 1 µM, respectively. In test [5], the SI was greater than 1.

Take `NCCCCOC(=O)OCC1OC(n2ccc(N)nc2=O)CS1` (centres undefined): the SI in test [1] is greater than 260; in test [5], greater than 100. Moreover, the values for the 50% cytotoxic concentration (CC50) (in test [2]; with MT4 [6]) were greater than 10 µM and greater than 218 µM, respectively. Moreover, the EC50 in test [3] amounted to 0.1 µM; in the test with MT4 [4] it was 0.8 µM; in the test on HepG2 it was 1 µM.
